In ChEMBL document CHEMBL4616587, “Kolavenic acid analog restores growth in HSET-overproducing fission yeast cells and multipolar mitosis in MDA-MB-231 human cells” (Bioorg Med Chem, 2020):
The source made the active and inactive calls. No cut-off for these calls is given here.

Columns and labels:
[1] = target: T1, Kinesin-like protein KIFC1 (Homo sapiens) (UniProt Q9BW19); assay: (§1) Inhibition of HSET in human MDA-MB-231 cells overexpressing HSET and possessing supernumerary centrosomes assessed as inhibition of centrosome clustering by measuring bipolar spindle formation at 40 uM incubated for 24 hrs by Hoechst 33342 staining based fluorescence microscopic method relative to control; assay type: cell-based; set-up: scale not given: the % may be the effect or the level left
T1 sequence (whole entry): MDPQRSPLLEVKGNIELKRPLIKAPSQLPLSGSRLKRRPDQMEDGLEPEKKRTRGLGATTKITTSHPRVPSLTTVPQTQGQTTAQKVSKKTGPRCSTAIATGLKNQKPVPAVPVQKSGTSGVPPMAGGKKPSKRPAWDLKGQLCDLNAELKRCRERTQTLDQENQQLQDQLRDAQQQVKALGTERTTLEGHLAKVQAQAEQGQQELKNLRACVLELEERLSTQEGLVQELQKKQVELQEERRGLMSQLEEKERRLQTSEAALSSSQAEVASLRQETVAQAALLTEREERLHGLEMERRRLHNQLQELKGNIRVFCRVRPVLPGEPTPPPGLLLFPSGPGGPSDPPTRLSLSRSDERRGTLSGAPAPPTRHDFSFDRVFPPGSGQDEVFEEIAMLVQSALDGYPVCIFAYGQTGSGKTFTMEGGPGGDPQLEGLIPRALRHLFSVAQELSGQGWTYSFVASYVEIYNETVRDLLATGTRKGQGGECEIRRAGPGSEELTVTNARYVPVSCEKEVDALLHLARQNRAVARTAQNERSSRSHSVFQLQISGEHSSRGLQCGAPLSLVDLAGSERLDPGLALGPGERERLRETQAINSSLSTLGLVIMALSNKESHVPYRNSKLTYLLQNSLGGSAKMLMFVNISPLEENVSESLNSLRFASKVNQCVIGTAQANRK

[2] = target: T1, Kinesin-like protein KIFC1 (Homo sapiens); assay: as §1, with “increase in multipolar” for “bipolar”, “20” for “40”; assay type: cell-based; set-up: scale not given: the % may be the effect or the level left
WI-38 = assay: Antiproliferative activity against human WI38 cells assessed as inhibition of cell viability incubated for 48 hrs by MTT assay; assay type: functional, cell-based; settings: WI-38, 48 h
[3] = system: Schizosaccharomyces pombe; assay: Inhibition of HSET in Schizosaccharomyces pombe TY27 overexpressing GFP-HSET assessed as inhibition of HSET overproduction-induced lethality by measuring increase in cell viability at 0.25 uM incubated for 2 to 3 days relative to control
[4] = target: T1, Kinesin-like protein KIFC1 (Homo sapiens); assay: (§2) Inhibition of HSET in human MDA-MB-231 cells overexpressing HSET and possessing supernumerary centrosomes assessed as inhibition of centrosome clustering by measuring increase in multipolar spindle formation incubated for 24 hrs by Hoechst 33342 staining based fluorescence microscopic method; assay type: cell-based
[5] = system: Schizosaccharomyces pombe; assay: (§3) Inhibition of HSET in Schizosaccharomyces pombe TY27 overexpressing GFP-HSET assessed as reversion of HSET-induced lethal abnormal monopolar spindle formation to bipolar formation by measuring cells containing monopolar spindles at 0.1 ug/ml incubated for 2 days by wide field inverted epifluorescence microscopic method (reference value: 76%); set-up: scale not given: the % may be the effect or the level left
[6] = system: Schizosaccharomyces pombe; assay: Inhibition of HSET in Schizosaccharomyces pombe TY27 overexpressing GFP-HSET assessed as inhibition of HSET overproduction-induced lethality by measuring cell viability at 0.25 uM incubated for 2 to 3 days relative to control
[7] = system: Schizosaccharomyces pombe; assay: Inhibition of HSET in Schizosaccharomyces pombe TY27 overexpressing GFP-HSET assessed as inhibition of HSET overproduction-induced lethal growth defects by measuring growth restoring activity at 25 ng/spot incubated for 3 days by agar plate-based method
Procedure, shortened: (§4)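 Fission yeast TY27: drug-sensitive YA8 background (h+ bfr1::ura4+ pmd1::hisG leu1 ura4) carrying the pREP41-GFP-HSET plasmid, with the pREP41-GFP vector strain TY26 alongside. Simple plate assay on rich YE5S agar plates, read as restoration of growth of the HSET-overproducing cells. Screened set included SCADS Inhibitor Kits and inhibitors aimed at tubulin or Eg5.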

[8] = system: Schizosaccharomyces pombe; assay: as §3, with “0.01” for “0.1”; set-up: scale not given: the % may be the effect or the level left
MDA-MB-231 = assay: Antiproliferative activity against human MDA-MB-231 cells assessed as inhibition of cell viability incubated for 48 hrs by MTT assay; assay type: functional, cell-based; settings: MDA-MB-231, 48 h
[9] = target: T1, Kinesin-like protein KIFC1 (Homo sapiens); assay: as §1, with “20” for “40”; assay type: cell-based; set-up: scale not given: the % may be the effect or the level left
[10] = system: Schizosaccharomyces pombe; assay: Inhibition of HSET in Schizosaccharomyces pombe TY27 overexpressing GFP-HSET assessed as inhibition of HSET overproduction-induced lethality by measuring cell growth at 0.25 uM incubated for 2 to 3 days (reference value: 8%); set-up: scale not given: the % may be the effect or the level left
[11] = target: T1, Kinesin-like protein KIFC1 (Homo sapiens); assay: as §1, with “increase in multipolar” for “bipolar”; assay type: cell-based; set-up: scale not given: the % may be the effect or the level left
[12] = system: Schizosaccharomyces pombe; assay: Inhibition of HSET in Schizosaccharomyces pombe TY27 overexpressing GFP-HSET assessed as inhibition of HSET overproduction-induced lethal growth defects by measuring growth restoring activity incubated for 3 days by agar plate-based method; procedure, shortened: as §4
[13] = system: Schizosaccharomyces pombe; assay: Inhibition of tubulin in Schizosaccharomyces pombe TY27 overexpressing GFP-HSET assessed as growth restoring activity incubated for 3 days by agar plate-based method; procedure, shortened: as §4
[14] = target: T1, Kinesin-like protein KIFC1 (Homo sapiens); assay: as §2, with “formation at 250 uM” for “formation”; assay type: cell-based
[15] = system: Schizosaccharomyces pombe; assay: Inhibition of HSET in Schizosaccharomyces pombe TY27 overexpressing GFP-HSET assessed as inhibition of HSET overproduction-induced lethal growth defects by measuring growth restoring activity at 6.25 to 50 ug/spot incubated for 3 days by agar plate-based method; procedure, shortened: as §4
[16] = system: Schizosaccharomyces pombe; assay: Inhibition of HSET in Schizosaccharomyces pombe TY27 overexpressing GFP-HSET assessed as inhibition of HSET overproduction-induced lethality by measuring cell growth at 2.8 uM incubated for 2 to 3 days (reference value: 6%); set-up: scale not given: the % may be the effect or the level left
[17] = system: Schizosaccharomyces pombe; assay: Inhibition of HSET in Schizosaccharomyces pombe TY27 overexpressing GFP-HSET assessed as inhibition of HSET overproduction-induced lethality by measuring increase in cell viability at 2.8 uM incubated for 2 to 3 days relative to control
[18] = system: Schizosaccharomyces pombe; assay: Inhibition of HSET in Schizosaccharomyces pombe TY27 overexpressing GFP-HSET assessed as inhibition of HSET overproduction-induced lethality by measuring cell viability at 2.8 uM incubated for 2 to 3 days relative to control
[19] = system: Schizosaccharomyces pombe; assay: as §3, with “1” for “0.1”; set-up: scale not given: the % may be the effect or the level left
[20] = system: Schizosaccharomyces pombe; assay: Inhibition of HSET in Schizosaccharomyces pombe TY27 overexpressing GFP-HSET assessed as inhibition of HSET overproduction-induced lethality by measuring cell growth at 3.3 uM incubated for 2 to 3 days (reference value: 5%); set-up: scale not given: the % may be the effect or the level left
[21] = system: Schizosaccharomyces pombe; assay: Inhibition of HSET in Schizosaccharomyces pombe TY27 overexpressing GFP-HSET assessed as inhibition of HSET overproduction-induced lethality by measuring cell viability at 3.3 uM incubated for 2 to 3 days relative to control
[22] = system: Schizosaccharomyces pombe; assay: Inhibition of HSET in Schizosaccharomyces pombe TY27 overexpressing GFP-HSET assessed as inhibition of HSET overproduction-induced lethality by measuring increase in cell viability at 3.3 uM incubated for 2 to 3 days relative to control
[23] = system: Schizosaccharomyces pombe; assay: Inhibition of Eg5 in Schizosaccharomyces pombe TY27 overexpressing GFP-HSET assessed as growth restoring activity incubated for 3 days by agar plate-based method; procedure, shortened: as §4

SMILES: C/C=C(\C)C(=O)O[C@@H]1C[C@@H](C)[C@@](C)(CC/C(C)=C/C(=O)O)[C@@H]2CCC=C(C)[C@]12C
- Activity [1]: 23%
- Activity [2]: 44%
- IC50 (WI-38): 100 µM
- fold change (FC) [3]: > 2
- inhibition [4]: Dose-dependent effect
- Activity [5]: 12%
- Activity [6]: 89%
- inhibition [7]: inactive
- Activity [8]: 53%
- IC50 (MDA-MB-231): 81.9 µM
- Activity [9]: 49%
- Activity [10]: 13%
- Activity [11]: 77%
- growth restoration (qualitative) [12]: Dose-dependent effect

SMILES: COC(=O)Nc1nc2cc(C(=O)c3cccs3)ccc2[nH]1
- inhibition [13]: inactive

SMILES: COc1cccc2c1C(=O)c1c(O)c3c(c(O)c1C2=O)C[C@@](O)(C(=O)CO)C[C@@H]3O[C@H]1C[C@H](N)[C@H](O)[C@H](C)O1 [DOXORUBICIN]
- IC50 (MDA-MB-231): 4.4 µM

SMILES: CC(=O)O[C@@H]1C[C@@]2(C)C(C)=CCC[C@@H]2[C@@](C)(CC/C(C)=C/C(=O)O)[C@@H]1C
- inhibition [14]: inactive
- inhibition [15]: inactive
- IC50 (WI-38): 265 µM
- Activity [16]: 8%
- Activity [5]: 49%
- fold change (FC) [17]: > 2
- IC50 (MDA-MB-231): 261 µM
- Activity [18]: 81%
- Activity [19]: 11%
- growth restoration (qualitative) [12]: Dose-dependent effect

SMILES: CCCc1cc(C(=O)N[C@H](Cc2ccc(-c3cccc(OC(F)(F)F)c3)nc2)C(=O)N[C@@H]2CCNC2)sc1C
- growth restoration (qualitative) [12]: Dose-dependent effect

SMILES: CC[C@]1(O)C[C@H]2CN(CCc3c([nH]c4ccccc34)[C@@](C(=O)OC)(c3cc4c(cc3OC)N(C)[C@H]3[C@@](O)(C(=O)OC)[C@H](OC(C)=O)[C@]5(CC)C=CCN6CC[C@]43[C@@H]65)C2)C1
- inhibition [13]: inactive

SMILES: CC1=CCC[C@@H]2[C@@](C)(CC/C(C)=C/C(=O)O)[C@H](C)CC[C@@]12C [KOLAVENIC ACID]
- inhibition [14]: inactive
- IC50 (WI-38): 265 µM
- Activity [5]: 50%
- Activity [20]: 8%
- IC50 (MDA-MB-231): 272 µM
- Activity [21]: 59%
- Activity [19]: 7%
- fold change (FC) [22]: > 2
- growth restoration (qualitative) [12]: Dose-dependent effect

SMILES: CCOC(=O)C1=C(C)NC(=S)NC1c1cccc(O)c1 (centres undefined)
- inhibition [23]: inactive

SMILES: CC(=O)O[C@H]1C(=O)[C@@]2(C)[C@H]([C@H](OC(=O)c3ccccc3)[C@]3(O)C[C@H](OC(=O)[C@H](O)[C@@H](NC(=O)c4ccccc4)c4ccccc4)C(C)=C1C3(C)C)[C@]1(OC(C)=O)CO[C@@H]1C[C@@H]2O
- inhibition [13]: inactive
